In brackets after ≈: the same amount, converted by molar mass.
Experiments:
[1] = Cytotoxicity against HUVEC assessed as maximum tolerated dose for >95% cell viability after 24 hrs by MTT assay; type: cell-based; settings: human, HUVEC cells; read-out: MTD
How it was run: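 Primary human umbilical vein endothelial cells (mild trypsinization), grown in M-199 with 15% heat-inactivated FCS, endothelial cell growth factor and heparin, 5% CO2. Cells attached overnight, then exposed to compounds or DMSO (0.25%) for 24 h; MTT (5 mg/mL in PBS) 4 h, formazan dissolved in DMSO, absorbance 570 nm. Also checked by trypan blue exclusion. Value is highest concentration giving >95% viability; ≥3 experiments in triplicate.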

[2] = test system: HUVEC; assay: Antiinflammatory activity against TNF-alpha-induced ICAM1 protein expression in HUVEC pretreated for 2 hrs before TNFalpha challenge measured after 16 hrs by whole cell ELISA; type: functional, cell-based; settings: Homo sapiens
How it was run: (§1)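 Primary umbilical cord endothelial cells were pre-incubated 2 h with or without compound, then TNF-α (10 ng/mL) for 16 h (ICAM-1, VCAM-1) or 4 h (E-selectin). Whole-cell ELISA: glutaraldehyde fixation, milk block, primary antibody overnight at 4 °C, peroxidase secondary, OPD substrate, A490. IC50 read from %inhibition vs log concentration plots of three independent experiments. Single-level values were taken at the highest concentration giving >95% viability (MTT, 24 h).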

[3] = test system: HUVEC; assay: Antiinflammatory activity against TNF-alpha-induced ICAM1 protein expression in HUVEC at maximum tolerated dose pretreated for 2 hrs before TNFalpha challenge measured after 16 hrs by whole cell ELISA; type: functional, Homo sapiens; how it was run: as §1
[4] = Antiinflammatory activity against TNF-alpha-induced VCAM-1 protein expression in HUVEC by ELISA

| Structure (SMILES) | MNTC at 24 h [1] [µg/mL] | IC50 [2] [µg/mL] | inhibition (INH) [3] [%] | IC50 [4] [mM] |
| --- | --- | --- | --- | --- |
| COc1cc(/C=C/C(=O)Sc2ccccc2)cc(OC)c1OC | 50 | 30 (≈ 90.8 µM) | 85 | – |
| COc1cc(CCC(=O)OC(C)C)cc(OC)c1OC | 65 | – | 40 | – |
| CCCOC(=S)/C=C/c1ccccc1 [PROPYL THIONOCINNAMATE] | 80 | 50 (≈ 242 µM) | 75 | – |
| CCCOC(=S)/C=C/c1cc(OC)c(OC)c(OC)c1 | 30 | 17 (≈ 57.4 µM) | 80 | – |
| COc1ccc(OC)c(/C=C/C(=O)Oc2ccccc2)c1 | 60 | – | 30 | – |
| COc1cc(/C=C/C(=O)SCc2ccccc2)cc(OC)c1OC | 40 | 20 (≈ 58.1 µM) | 75 | – |
| CCCOC(=O)CCc1cc(OC)c(OC)c(OC)c1 | 120 | 110 (≈ 390 µM) | 62 | – |
| CCCOC(=O)CCc1ccc(OC)c(OC)c1 | 100 | 90 (≈ 357 µM) | 55 | – |
| COc1ccc(CCC(=O)OC(C)C)cc1OC | 110 | – | 30 | – |
| COc1cc(/C=C/C(=O)OC(C)C)cc(OC)c1OC | 65 | 45 (≈ 161 µM) | 80 | – |
| COc1ccc(OC)c(/C=C/C(=O)SCc2ccccc2)c1 | 60 | 60 (≈ 191 µM) | 50 | – |
| Nc1ccc(O)c(C(=O)O)c1 [MESALAMINE] | – | – | – | 16 |
| COc1cccc(/C=C/C(=O)OC(C)C)c1O | 120 | – | 30 | – |
| CC(C)OC(=S)/C=C/c1ccccc1 [ISOPROPYL THIONOCINNAMATE] | 35 | 20 (≈ 96.9 µM) | 80 | – |
| CCSC(=O)CCc1cc(OC)c(OC)c(OC)c1 | 60 | 60 (≈ 211 µM) | 50 | – |
| CCSC(=O)/C=C/c1ccccc1 [ETHYL THIOCINNAMATE] | 50 | 47 (≈ 244 µM) | 55 | – |
| CCCOC(=O)/C=C/c1cc(OC)ccc1OC | 120 | 110 (≈ 439 µM) | 55 | – |
| CCOC(=O)/C=C/c1cc(OC)c(OC)c(OC)c1 | 50 | 25 (≈ 93.9 µM) | 90 | – |
| CCSC(=O)/C=C/c1cc(OC)ccc1OC | 50 | 35 (≈ 139 µM) | 70 | – |
| CCCOC(=O)/C=C/c1ccccc1 [PROPYL CINNAMATE] | 140 | 100 (≈ 526 µM) | 70 | – |
| COc1ccc(OC)c(/C=C/C(=O)OC(C)C)c1 | 120 | – | 35 | – |
| CCCCCCCCSC(=O)/C=C/c1ccccc1 [OCTYL THIOCINNAMATE] | 60 | – | 45 | – |

— ChEMBL document CHEMBL1909575, “Novel natural product-based cinnamates and their thio and thiono analogs as potent inhibitors of cell adhesion molecules on human endothelial cells” (Eur J Med Chem, 2011)
